Data as given in ChEMBL document CHEMBL1150828, “Antimalarial, cytotoxic, and antifungal alkaloids from Duguetia hadrantha” (J Nat Prod, 2001).
Converted amounts (≈) assume the structure as drawn. The source made the active and inactive calls. The rule behind the calls is not given here.

What was measured:
Cryptococcus neoformans [1] = assay: Antifungal activity against Cryptococcus neoformans ATCC 90113; type: functional
SK-MEL = assay: Cytotoxicity against human SK-MEL cells after 2 to 7 days by neutral red assay; type: functional, cell-based
KB = assay: Cytotoxicity against human KB cells after 2 to 7 days by neutral red assay; type: functional, cell-based
Plasmodium falciparum [2] = assay: Antimalarial activity after 48 hrs against chloroquine-resistant Plasmodium falciparum W2 as LDH activity by Makler method; type: functional, organism-based; conditions: W2, 48 h
How it was run: (§1)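 Parasite lactate dehydrogenase (pLDH) assay adapted from Makler, run in 96-well microplates on two P. falciparum clones, W-2 and D-6 (D-6 chloroquine-sensitive). Chloroquine and artemisinin were positive controls, with DMSO as the vehicle control.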

Candida albicans [3] = assay: Antifungal activity against Candida albicans B311 after 48 hrs by modified well microplate assay; type: functional, organism-based; conditions: B311, 48 h
How it was run: (§2)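 ATCC strains (C. albicans B311 #90028, C. neoformans #90113, S. aureus #6535, MRSA #33591) were tested in a modified 96-well microplate protocol. […] Amphotericin B and rifampin served as positive controls and DMSO as the negative control.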

BT-549 = assay: Cytotoxicity against human BT549 cells after 2 to 7 days by neutral red assay; type: functional, cell-based
Staphylococcus aureus [4] = assay: Antibacterial activity against Staphylococcus aureus ATCC 6535 after 48 hrs by modified well microplate assay; type: functional, organism-based; how it was run: as §2
[5] = Selectivity index, ratio of IC50 of african green monkey (Cercopithecus aethiops) Vero cells to IC50 for chloroquine-resistant Plasmodium falciparum W2; type: toxicity, cell-based; conditions: read-out: Ratio IC50
SK-OV-3 = assay: Cytotoxicity against human SKOV3 cells after 2 to 7 days by neutral red assay; type: functional, cell-based
[6] = Specific index, ratio of IC50 for human HL60 cells to MIC for LFA1/ICAM1 mediated aggregation in TPA-stimulated human HL60 cells; type: functional, HL-60
How it was run: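 Ratio of XTT IC50 in HL-60 cells (4 h XTT-PMS read after the aggregation assay) to the microscopic aggregation MIC of PMA (10 ng/mL)-stimulated HL-60 cells scored 16 h after PMA.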

[7] = target: Intercellular adhesion molecule (ICAM-1), Integrin alpha-L/beta-2 (Homo sapiens) (UniProt P20701+P05362+P05107); assay: Inhibition of LFA1/ICAM1-mediated aggregation of TPA-stimulated human HL60 cells pretreated 10 mins before TPA challenge measured after 16 hrs of PMA addition by microscopy; type: cell-based; conditions: HL-60
How it was run: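 HL-60 cells at 1 × 10^6 cells/mL preincubated 10 min with sample, then PMA 10 ng/mL added; plates kept in CO2 incubator and aggregation scored microscopically 16 h after PMA; MIC reported; cytochalasin B, anti-LFA-1 and anti-ICAM-1 antibodies as positive controls.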

HL-60 = assay: Cytotoxicity against human HL60 cells after 16 hrs by XTT/PMS assay; conditions: HL-60, 16 h
Cryptococcus neoformans [8] = assay: Antifungal activity against Cryptococcus neoformans ATCC 90113 after 48 hrs by modified well microplate assay; type: functional, organism-based; how it was run: as §2
Plasmodium falciparum [9] = assay: Antimalarial activity after 48 hrs against chloroquine-sensitive Plasmodium falciparum D6 as LDH activity by Makler method; type: functional, organism-based; conditions: D6, 48 h; how it was run: as §1
Staphylococcus aureus [10] = assay: Antibacterial activity against methicillin-resistant Staphylococcus aureus ATCC 33591 after 48 hrs by modified well microplate assay; type: functional, organism-based; how it was run: as §2
[11] = Selectivity index, ratio of IC50 of african green monkey (Cercopithecus aethiops) Vero cells to IC50 for chloroquine-sensitive Plasmodium falciparum D6; type: toxicity, cell-based; conditions: read-out: Ratio IC50
Plasmodium falciparum [12] = assay: Antimalarial activity against chloroquine-resistant Plasmodium falciparum W2; type: functional, organism-based
How it was run: (§3)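 In vitro antimalarial screen using the parasite lactate dehydrogenase (pLDH) assay, adapted from Makler et al. and run in 96-well microplates. Two P. falciparum clones were tested: W-2 (chloroquine-resistant) and D-6 (chloroquine-sensitive). Chloroquine and artemisinin served as positive controls and DMSO as the vehicle (negative) control. IC50 values were reported.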

Plasmodium falciparum [13] = assay: Antimalarial activity against chloroquine-sensitive Plasmodium falciparum D6; type: functional, organism-based; how it was run: as §3
[14] = target: Intercellular adhesion molecule (ICAM-1), Integrin alpha-L/beta-2 (Homo sapiens, UniProt P05107+P05362+P20701); assay: Inhibition of LFA1/ICAM1-mediated CFSE-labeled TPA-stimulated human HL60 cell adhesion to ICAM1 expressing human HeLa cells after 45 mins by fluorescence analysis; type: cell-based
How it was run: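 CFSE-labelled HL-60 cells plus sample added onto confluent ICAM-1-expressing HeLa monolayers with PMA 50 ng/mL; 45 min at 37 °C in CO2 incubator; nonadherent cells washed off, remainder lysed in 1% Triton X-100; fluorescence at ex 496/em 519 nm; anti-ICAM-1 antibody and cytochalasin B positive controls.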

[15] = Specific index, ratio of IC50 for human HL60 cells to IC50 for LFA1/ICAM1-mediated CFSE-labeled TPA-stimulated human HL60 cell adhesion to ICAM1 expressing human HeLa cells
How it was run: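 Index = HL-60 XTT IC50 / adhesion IC50. XTT: HL-60 at 1 × 10^6 cells/mL, sample 10 min, then PMA 10 ng/mL for 16 h; then XTT 1 mg/mL with 25 µM PMS for 4 h at 37 °C, A450 (ref 630). Adhesion: CFSE-labeled HL-60 on confluent HeLa monolayers, PMA 50 ng/mL, 45 min at 37 °C; nonadherent cells washed off, remainder lysed in 1% Triton X-100, fluorescence ex 496/em 519 nm.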

Candida albicans [16] = assay: Antifungal activity against Candida albicans B311; type: functional
[17] = Staphylococcus aureus, ATCC 6535, 48 h
[18] = Staphylococcus aureus, ATCC 6535, 48 h, read-out: IC50
[19] = Cryptococcus neoformans, ATCC 90113, 48 h
[20] = Cryptococcus neoformans, ATCC 90113, 48 h, read-out: IC50
[21] = Staphylococcus aureus, ATCC 33591, 48 h, read-out: IC50
[22] = Homo sapiens, KB, read-out: IC50
[23] = Homo sapiens, BT-549, read-out: IC50
[24] = Staphylococcus aureus, ATCC 33591, 48 h

Chain of Intercellular adhesion molecule (ICAM-1), Integrin alpha-L/beta-2 (P20701 whole entry): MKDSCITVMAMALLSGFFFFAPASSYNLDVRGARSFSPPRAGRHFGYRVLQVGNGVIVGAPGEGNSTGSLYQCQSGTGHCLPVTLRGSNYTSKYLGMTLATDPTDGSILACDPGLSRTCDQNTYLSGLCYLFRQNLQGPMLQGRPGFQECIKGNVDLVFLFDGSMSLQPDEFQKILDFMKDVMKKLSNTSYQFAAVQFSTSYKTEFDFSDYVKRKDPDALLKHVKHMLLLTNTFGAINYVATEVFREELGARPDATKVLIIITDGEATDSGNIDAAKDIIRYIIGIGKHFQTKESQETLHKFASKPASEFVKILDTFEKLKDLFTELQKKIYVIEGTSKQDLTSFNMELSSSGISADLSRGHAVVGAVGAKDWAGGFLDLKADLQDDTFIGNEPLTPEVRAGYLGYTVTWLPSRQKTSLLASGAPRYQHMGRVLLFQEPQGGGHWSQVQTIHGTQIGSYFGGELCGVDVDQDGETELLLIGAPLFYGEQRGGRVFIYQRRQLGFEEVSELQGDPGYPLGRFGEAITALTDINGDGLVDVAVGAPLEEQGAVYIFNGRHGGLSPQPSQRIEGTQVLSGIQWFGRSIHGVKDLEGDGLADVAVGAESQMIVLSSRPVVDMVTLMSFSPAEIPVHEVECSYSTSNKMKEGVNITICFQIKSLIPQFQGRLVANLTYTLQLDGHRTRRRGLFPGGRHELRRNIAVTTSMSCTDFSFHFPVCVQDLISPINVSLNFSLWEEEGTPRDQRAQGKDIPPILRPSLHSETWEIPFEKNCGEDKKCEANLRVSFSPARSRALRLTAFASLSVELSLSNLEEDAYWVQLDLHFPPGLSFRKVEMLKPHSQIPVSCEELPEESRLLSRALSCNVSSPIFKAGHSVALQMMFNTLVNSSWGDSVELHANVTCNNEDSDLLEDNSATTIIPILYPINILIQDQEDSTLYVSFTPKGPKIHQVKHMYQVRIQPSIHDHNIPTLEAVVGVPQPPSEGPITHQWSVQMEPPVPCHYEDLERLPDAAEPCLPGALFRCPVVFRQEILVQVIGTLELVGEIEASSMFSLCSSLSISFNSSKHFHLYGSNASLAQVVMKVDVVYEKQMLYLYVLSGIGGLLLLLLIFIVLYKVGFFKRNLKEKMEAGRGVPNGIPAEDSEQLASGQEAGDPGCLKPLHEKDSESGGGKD
Chain of Intercellular adhesion molecule (ICAM-1), Integrin alpha-L/beta-2 (P05362 whole entry): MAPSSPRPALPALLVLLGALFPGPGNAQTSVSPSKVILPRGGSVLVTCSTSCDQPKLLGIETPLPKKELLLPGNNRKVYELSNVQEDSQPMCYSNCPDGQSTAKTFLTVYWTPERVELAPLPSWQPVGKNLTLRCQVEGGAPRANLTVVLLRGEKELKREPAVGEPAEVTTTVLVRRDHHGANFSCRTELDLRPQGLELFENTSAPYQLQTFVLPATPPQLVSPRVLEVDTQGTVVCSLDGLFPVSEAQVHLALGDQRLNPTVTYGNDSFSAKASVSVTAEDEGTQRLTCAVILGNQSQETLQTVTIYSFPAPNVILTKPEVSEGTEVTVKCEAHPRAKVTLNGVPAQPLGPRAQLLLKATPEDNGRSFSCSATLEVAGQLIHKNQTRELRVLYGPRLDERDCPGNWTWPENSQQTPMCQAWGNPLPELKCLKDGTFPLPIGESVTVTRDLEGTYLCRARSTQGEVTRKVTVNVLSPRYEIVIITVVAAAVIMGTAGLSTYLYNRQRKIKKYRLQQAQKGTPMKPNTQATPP
Chain of Intercellular adhesion molecule (ICAM-1), Integrin alpha-L/beta-2 (P05107 whole entry): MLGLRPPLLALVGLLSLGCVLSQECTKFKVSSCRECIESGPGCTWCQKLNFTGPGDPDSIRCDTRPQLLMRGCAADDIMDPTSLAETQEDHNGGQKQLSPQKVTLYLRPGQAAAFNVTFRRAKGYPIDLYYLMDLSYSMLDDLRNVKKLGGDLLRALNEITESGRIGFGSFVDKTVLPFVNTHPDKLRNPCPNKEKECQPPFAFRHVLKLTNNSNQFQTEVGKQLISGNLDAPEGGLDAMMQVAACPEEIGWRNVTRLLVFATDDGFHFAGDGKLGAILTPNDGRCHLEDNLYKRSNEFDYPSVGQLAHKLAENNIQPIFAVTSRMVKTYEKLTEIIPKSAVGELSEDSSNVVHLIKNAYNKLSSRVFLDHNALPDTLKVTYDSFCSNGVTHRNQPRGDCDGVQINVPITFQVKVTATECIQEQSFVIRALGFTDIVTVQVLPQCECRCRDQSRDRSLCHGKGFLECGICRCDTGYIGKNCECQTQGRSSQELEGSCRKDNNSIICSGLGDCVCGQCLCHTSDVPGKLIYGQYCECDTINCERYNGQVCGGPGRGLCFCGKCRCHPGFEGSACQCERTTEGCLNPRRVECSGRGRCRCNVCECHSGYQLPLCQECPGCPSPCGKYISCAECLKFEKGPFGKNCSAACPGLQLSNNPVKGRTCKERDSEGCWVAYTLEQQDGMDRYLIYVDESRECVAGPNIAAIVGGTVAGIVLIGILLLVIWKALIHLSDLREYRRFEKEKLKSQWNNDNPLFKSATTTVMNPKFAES

Structure (SMILES)	IC50 (SK-MEL) [mg/L]	IC50 (Plasmodium falciparum [2]) [mg/L]	IC50 (Candida albicans [3]) [mg/L]	MIC (Candida albicans [3]) [mg/L]	selectivity ratio [5]	IC50 (SK-OV-3) [mg/L]	MIC [7] [mg/L]	IC50 (HL-60) [mg/L]	IC50 (Cryptococcus neoformans [8]; [20]) [mg/L]	IC50 (Plasmodium falciparum [9]) [mg/L]	selectivity ratio [11]	IC50 (KB; [22]) [mg/L]	IC50 (BT-549; [23]) [mg/L]	further results
COc1cnc2c3c(nccc13)C(=O)c1ccccc1-2	> 10	0.095 (≈ 0.362 µM)	3 (≈ 11.4 µM)	20 (≈ 76.3 µM)	> 50	> 10	12.5 (≈ 47.7 µM)	7.2 (≈ 27.5 µM)	0.65 (≈ 2.48 µM)	0.28 (≈ 1.07 µM)	> 17			MIC (Cryptococcus neoformans [1]): 0.78 mg/L (≈ 2.97 µM); IC50 (KB; kb): Not Active; IC50 (BT-549; bt-549): Not Active; MIC (Staphylococcus aureus [4]; [17]): 25 mg/L (≈ 95.3 µM); IC50 (Staphylococcus aureus [4]; [18]): 15 mg/L (≈ 57.2 µM); Ratio [6]: 0.6; MIC (Cryptococcus neoformans [8]; [19]): 3.12 mg/L (≈ 11.9 µM); IC50 (Staphylococcus aureus [10]; [21]): 20 mg/L (≈ 76.3 µM)
COc1c2c3c(ccnc3c3ccccc13)C(=O)C(=O)N2C	2 (≈ 6.84 µM)	0.28 (≈ 0.958 µM)	9 (≈ 30.8 µM)	50 (≈ 171 µM)	> 17	5 (≈ 17.1 µM)			50 (≈ 171 µM)	0.55 (≈ 1.88 µM)	> 8.7	> 10	> 10	IC50 (Staphylococcus aureus [4]): Not Active; MIC (Staphylococcus aureus [4]): inactive; IC50 (Staphylococcus aureus [10]): Not Active; MIC (Staphylococcus aureus [10]): inactive
C[C@@H]1[C@H](O)[C@@H](C)/C=C/C=C/C=C/C=C/C=C/C=C/C=C/[C@H](O[C@@H]2O[C@H](C)[C@@H](O)[C@H](N)[C@@H]2O)C[C@@H]2O[C@](O)(C[C@@H](O)C[C@@H](O)[C@H](O)CC[C@@H](O)C[C@@H](O)CC(=O)O[C@H]1C)C[C@H](O)[C@H]2C(=O)O [AMPHOTERICIN B]			0.011 (≈ 0.0119 µM)	0.02 (≈ 0.0216 µM)					0.045 (≈ 0.0487 µM)					IC50 (Staphylococcus aureus [4]): Not Active; MIC (Staphylococcus aureus [4]): inactive; MIC (Cryptococcus neoformans [8]; [19]): 0.156 mg/L (≈ 0.169 µM); IC50 (Staphylococcus aureus [10]): Not Active; MIC (Staphylococcus aureus [10]): inactive
C[C@@H]1CC[C@H]2[C@@H](C)C(=O)O[C@@H]3O[C@@]4(C)CC[C@@H]1[C@]32OO4 [ARTEMISININ]		0.0044 (≈ 0.0156 µM)			> 1080					0.005 (≈ 0.0177 µM)	> 952			IC50 (Plasmodium falciparum [12]): 0.0005 mg/L (≈ 0.00177 µM); IC50 (Plasmodium falciparum [13]): 0.0018 mg/L (≈ 0.00638 µM)
C=C1[C@@H](C)[C@H]2[C@H](Cc3ccccc3)NC(=O)[C@]23OC(=O)/C=C/[C@H](O)CCC[C@@H](C)C/C=C/[C@H]3[C@@H]1O [CYTOCHALASIN B]							0.39 (≈ 0.813 µM)	> 30						Ratio [6]: 76.9; IC50 [14]: 0.521 µM; Ratio IC50 [15]: >120
COc1cccc2c1C(=O)c1c(O)c3c(c(O)c1C2=O)C[C@@](O)(C(=O)CO)C[C@@H]3O[C@H]1C[C@H](N)[C@H](O)[C@H](C)O1 [DOXORUBICIN]	< 1.1					< 1.1						< 1.1	< 1.1	
O=c1[nH]cc(F)c(=O)[nH]1 [FLUOROURACIL]	6.3 (≈ 48.4 µM)					> 10						> 10		IC50 (BT-549; bt-549): Not Active
COc1ccc2c(OC)c3c4c(ccnc4c2c1)C(=O)C(=O)N3C [HADRANTHINE A]	> 10	0.12 (≈ 0.372 µM)	4.5 (≈ 14 µM)	20 (≈ 62.1 µM)	> 40	> 10				0.12 (≈ 0.372 µM)	> 40		> 10	IC50 (KB; kb): Not Active; IC50 (Staphylococcus aureus [4]): Not Active; MIC (Staphylococcus aureus [4]): inactive; IC50 (Cryptococcus neoformans [8]): Not Active; MIC (Cryptococcus neoformans [8]): inactive; IC50 (Staphylococcus aureus [10]): Not Active; MIC (Staphylococcus aureus [10]): inactive
COc1c2c3c(ccnc3c3ccccc13)C(=O)C(=O)N2 [HADRANTHINE B]	3 (≈ 10.8 µM)					3.6 (≈ 12.9 µM)	4.2 (≈ 15.1 µM)	> 12.5				6.4 (≈ 23 µM)	6.6 (≈ 23.7 µM)	Ratio IC50 [6]: 3
CO[C@H]1/C=C/O[C@@]2(C)Oc3c(C)c(O)c4c(O)c(c(/C=N/N5CCN(C)CC5)c(O)c4c3C2=O)NC(=O)/C(C)=C\C=C\[C@H](C)[C@H](O)[C@@H](C)[C@@H](O)[C@@H](C)[C@H](OC(C)=O)[C@@H]1C [RIFAMPIN]														MIC (Staphylococcus aureus [4]; [17]): 0.02 mg/L (≈ 0.0243 µM); IC50 (Staphylococcus aureus [4]; [18]): 0.01 mg/L (≈ 0.0122 µM); MIC (Staphylococcus aureus [10]; [24]): 0.312 mg/L (≈ 0.38 µM); IC50 (Staphylococcus aureus [10]; [21]): 0.0025 mg/L (≈ 0.00304 µM)
O=C1c2ccccc2-c2nccc3ccnc1c23 [SAMPANGINE]	0.37 (≈ 1.59 µM)	0.068 (≈ 0.293 µM)	0.15 (≈ 0.646 µM)	0.39 (≈ 1.68 µM)	> 70	4.1 (≈ 17.7 µM)	< 0.15	2 (≈ 8.61 µM)	0.15 (≈ 0.646 µM)	0.42 (≈ 1.81 µM)	> 11	5.3 (≈ 22.8 µM)	6.4 (≈ 27.6 µM)	IC50 (Staphylococcus aureus [4]; [18]): 5.5 mg/L (≈ 23.7 µM); MIC (Candida albicans [16]): 1.56 mg/L (≈ 6.72 µM); Ratio [6]: >13.3; IC50 [14]: > 43.1 µM; Ratio IC50 [15]: <0.2; MIC (Cryptococcus neoformans [8]; [19]): 0.78 mg/L (≈ 3.36 µM); MIC (Staphylococcus aureus [10]; [24]): 12.5 mg/L (≈ 53.8 µM); IC50 (Staphylococcus aureus [10]; [21]): 9 mg/L (≈ 38.8 µM)
